# Source: PubChem BioAssay
# A selection: hits, their analogues and other compounds. The true share with any hit is near 2%.
# Ins promoter up = MIN6 insulin promoter up-regulation. z-score at 5 µM. 0.3% of 190,000 active. AID 1625. MIN6 insulin promoter-GFP reporter, high-content imaging; active compounds read high;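 active means z-score above 3 at 5 µM with at least 500 cells counted in the well; inconclusive means wells under 500 cells, flagged as cytotoxic or low count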
# Autophagy HCS = modulators of autophagy; MEF GFP-LC3 puncta imaging; test concentration mostly 10 µM; calls only at 10 µM (by protocol); 0.98% of 190,000 active;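 active means percentage of spot-positive cells more than 3 SD above its plate mean, without a fluorescence outlier flag or 80% toxicity; inconclusive means no clear call, values can overlap the other calls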;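 further: spot-positive cell cutoff set from DMSO-treated cells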
# Dynein cargo inh = dynein cargo transport inhibition. 0.47% of 220,000 active. z-score, hits read low. 3617.4 mouse cells, GR-EGFP nuclear translocation imaging; test concentration mostly 20 µM; stimulated with dexamethasone, 1 µM; active compounds read low;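 active means plate z-score of nuclear minus cytoplasmic receptor signal below a set negative limit, without overly bright fluorescence or cell loss, cut at about -3.5 in these data, passing the limit was not always enough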;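 further: z-score of nuclear minus cytoplasmic ring GR-EGFP intensity difference per well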
#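 Schedule: 48 h induction, then 1 h compound, then 30 min agonist, 37 °C. Buffer or medium: tetracycline-free induction medium containing charcoal-stripped FBS. Reagent: 1.0 µM final dexamethasone stimulus. Evaluation: nuclear versus cytoplasmic GR-EGFP signal, averaged per well. Signal: high-content fluorescence imaging after fixation.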
# Insulin prom inh = TRM-6 insulin promoter activity inhibition. inhibition, % at 2 µM. 0.9% of 130,000 active. TRM-6 cells (human fetal islet line), insulin promoter-eGFP reporter, imaging; reporter expression induced with tamoxifen;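 active means inhibition above the mean plus 3 SD, with well images judged a real hit on visual review, cut at about 60% in these data, passing the limit was not always enough; inconclusive means inhibition over the cutoff but images rejected on review; inactive means inhibition not above the cutoff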
# The depositor's hits bear a star; i = inactive; ? = inconclusive; · = no result given; + = active, no number.
SMILES,Ins promoter up,Autophagy HCS,Dynein cargo inh,Insulin prom inh
CCCCN(CC)CCCNC(=O)C1CCN(c2ncnc3c2sc2cccc(F)c23)CC1,-0.4,i,-0.665,-7.1
Cc1cccc(NC(=O)CN2C(=O)N/C(=C/c3cc(C)n(C)c3C)C2=O)c1,-0.15,i,-0.194,83.3*
CS(=O)(=O)N(CC(=O)NCc1ccncc1)C1CCCCC1,0.83,i,1.56,·
Nc1c(C(=O)O)sc2nc(-c3ccccc3)cc(-c3ccc(F)cc3)c12,0.84,·,-0.0031,·
CCC(=O)n1nc(-c2ccccc2)nc1NCc1ccccc1,0.75,i,2.94,86.0*
Cc1ccnc(SCC(=O)c2ccc(Br)cc2)c1C#N,0.01,i,-0.748,61.1*
CN(CC(=O)OCC(=O)NCC(F)(F)F)S(=O)(=O)c1ccc(Cl)cc1,-0.36,i,-0.531,66.7
Cc1ccc(Cl)cc1N1CCN(CC(=O)Nc2ccc(CN3CCCCC3)cc2)CC1,?,+,-5.48,60.0
O=C(Nc1ccc2c(c1)nc1n2CCOC1)c1ccco1,0.39,i,0.0267,·
Cc1cc(C(=O)CCl)c(C)n1-c1c(C)n(C)n(-c2ccccc2)c1=O,1.87,i,-3.04,·
c1ccc(-c2cnn3c(-c4ccccc4)c(-c4ccccc4)nc3n2)cc1,17*,?,-1.31,·
O=C(COC(=O)Cc1ccccc1[N+](=O)[O-])NC1CCCC1,-0.7,+,-0.583,·
CCOC(=O)c1cc(-c2ccccc2)n(CC(=O)NC(C)(C)C)c1C,-0.34,i,1.08,-129.6
Cc1cc(C)n(-c2nc3c(c(=O)[nH]c(=O)n3C)n2CC(O)COc2ccc(Cl)cc2Cl)n1 (stereo not drawn),0.09,+,-0.0905,-40.0
N/C(Cc1ccc([N+](=O)[O-])cc1)=N\OC(=O)c1ccc(Br)o1,-0.25,i,-0.485,71.4*
Cc1cc2occ(CC(=O)NC3=NCCS3)c2cc1C(C)C,·,+,-0.246,·
CCc1cccc2c(SCC(=O)NCC3CCCO3)nc(-c3ccc(F)cc3)nc12 (stereo not drawn),-0.12,+,-0.396,-15.6
O=C(OCC(=O)N1CCCC1)c1cncc(Br)c1,-0.09,i,-0.235,100.0*
Cc1ccc(-c2nnc(N)s2)cc1,0.43,i,-0.104,7.1
CN1C/C(=C/c2cccnc2)C(=O)/C(=C/c2cccnc2)C1,-2.61,i,-5.94*,-67.7
COC(=O)[C@@]1(Cc2ccc(F)cc2)[C@H]2c3cc(C(=O)N(C)C)n(C[C@H](O)CO)c3C[C@H]2CN1C(=O)c1ccccc1,-0.01,i,-0.0379,-10.0
Cc1cc(-c2ccccc2)n2ncnc2n1,0.03,·,-0.0284,·
O=[N+]([O-])c1ccc(-c2ccc(/C=N/Nc3nc(NCc4ccccc4)nc(N4CCOCC4)n3)o2)cc1,·,+,-1.36,-200.0
O=C1c2cccnc2C(Nc2ccc(Br)cc2Br)N1Cc1cccs1 (stereo not drawn),-0.04,i,1.62,·
CCC(NC(=O)COc1ccc([N+](=O)[O-])cc1)c1ccccc1 (stereo not drawn),-0.24,i,-0.891,66.7*
SMILES,Ins promoter up,Autophagy HCS,Dynein cargo inh,Insulin prom inh
O=C(NCc1cccnc1)c1cccc(F)c1,-0.46,+,-1.08,·
CCOC(=O)Nc1nc(-c2ccccc2)c(C(=O)c2ccccc2)s1,-0.18,+,0.452,18.9
COc1cc(-c2cc(C(=O)Nc3c(Cl)cc(Cl)cc3Cl)c3ccccc3n2)cc(OC)c1OC,-1.17,i,-0.945,0.0
c1ccc(CSCc2nc3ccccc3[nH]2)cc1,-0.22,i,0.173,75.9*
Cc1ccc(SCC(=O)Nc2ccc(N3CCOCC3)cc2)c(C)c1,-0.74,i,0.068,-64.3
c1ccc(CN2CCC(Nc3nc(-c4cccs4)nc4ccccc34)CC2)cc1,-2.46,+,1.11,·
CCN(CC)c1cc2nc(C)n(Cc3ccccc3)c(=O)c2cc1NC(=O)C1CC1,-0.81,i,0.478,84.6*
O=C(Nc1ccccc1N1CCN(c2ccccc2)CC1)C12CC3CC(CC(C3)C1)C2,-0.83,+,-1.05,12.5
CC1CCCN(CCCOc2ccccc2-c2ccccc2)C1 (stereo not drawn),-0.94,i,-0.511,·
O=Cc1c(Cl)nc2ccccn2c1=O,0.73,·,-3.27,·
CCOC(=O)C1(Cc2ccccc2)CCN(Cc2ccon2)CC1,1.17,+,0.0753,-6.7
Cc1cc(C)nc(/N=C(\N)Nc2ccccc2-c2ccccc2)n1,-2.23,i,-0.784,·
CCN(CC)c1ccc2cc(-c3nnc(-c4ccccc4)o3)c(=O)oc2c1,·,?,-4.52*,11.6
CCc1cc(C(=O)N=Nc2c(O)[nH]c3ccc([N+](=O)[O-])cc23)c2ccccc2n1,-1.02,i,0.188,-14.3
CN1CCN(CC(=O)N2N=C(c3cccs3)CC2c2ccco2)CC1 (stereo not drawn),0.16,i,-0.442,15.4
Fc1ccc(NC(=S)NNc2ncc(C(F)(F)F)cc2Cl)c(F)c1,-3.64,i,0.171,29.4
CN(c1cccc(Cl)c1)S(=O)(=O)c1cccc(C(=O)NC2=NCCS2)c1,3.48*,i,1,-21.1
Cc1ccc(CNc2ccc3c(c2)OCO3)c(C)c1,·,+,12,-376.2
CC(=O)Nc1cc(O)cc(O)c1,0.06,·,0.758,·
CCOC(=O)C1(Cc2ccccc2)CCN(Cc2cccc3c2OCO3)CC1,-0.38,+,0.124,·
CCCCNc1nc2c(S(=O)(=O)c3ccccc3)nnn2c2ccccc12,-0.52,i,-0.413,·
COc1ccc(NC(=O)CSc2nnnn2-c2ccc(OC)cc2)cc1,0.15,i,0.286,4.1
O=C(NC1CCCCCC1)C1CCN(S(=O)(=O)N2CCC3(CC2)OCCO3)CC1,-0.02,+,-0.514,-28.1
COc1cccc(OC)c1C(=O)Nc1cc(C)nn1-c1nc2ccccc2[nH]1,-1.32,i,0.536,68.4*
C/C(=N\NC(=O)c1cc(-c2cccs2)nc2ccccc12)c1ccccn1,-6.25,+,0.822,·
SMILES,Ins promoter up,Autophagy HCS,Dynein cargo inh,Insulin prom inh
CCCCN1C(=O)/C(=C/C=C2/CC(C)(C)CN2C)SC1=S,·,+,0.641,-270.4
CCOC(=O)C1(Cc2ccccc2)CCN(Cc2cc(OC)c3c(c2)OCO3)CC1,-0.3,i,-0.177,·
Cc1cc(Br)ccc1NC(=O)CNC(=O)Cn1ncc(Cl)c(Cl)c1=O,1.72,i,-1.1,·
COC(=O)c1ccc(/C=N/OCC(=O)NCc2ccc(F)cc2)cc1,-0.78,i,-0.0338,·
Clc1ccc2c(NCc3ccco3)ncnc2c1,·,i,-0.118,78.6*
COc1cc2c(cc1OC)C(Cc1ccc(O)cc1)NCC2 (stereo not drawn),-0.16,i,-0.635,28.6
O=C(CCNC(=O)Cn1ccc2ccccc2c1=O)NCC1CCCC1c1ccccc1 (stereo not drawn),0.87,i,0.0139,·
COc1ccc(/C=N/NC(=O)CCn2cnc3ccccc32)cc1,0.52,·,0.931,·
